Published values collected from several papers.
Each line is one published result; the experiments were not run side by side.
PIK3CA C420R: Phosphatidylinositol 4,5-bisphosphate 3-kinase catalytic subunit alpha isoform (PIK3CA, Homo sapiens, UniProt P42336, C420R)
PIK3CA Q546K: Phosphatidylinositol 4,5-bisphosphate 3-kinase catalytic subunit alpha isoform (PIK3CA, Homo sapiens, UniProt P42336, Q546K)
PIK3CA M1043I: Phosphatidylinositol 4,5-bisphosphate 3-kinase catalytic subunit alpha isoform (PIK3CA, Homo sapiens, UniProt P42336, M1043I)
PIK3CA E545K: Phosphatidylinositol 4,5-bisphosphate 3-kinase catalytic subunit alpha isoform (PIK3CA, Homo sapiens, UniProt P42336, E545K)
PIK3CA E542K: Phosphatidylinositol 4,5-bisphosphate 3-kinase catalytic subunit alpha isoform (PIK3CA, Homo sapiens, UniProt P42336, E542K)
PIK3CA H1047L: Phosphatidylinositol 4,5-bisphosphate 3-kinase catalytic subunit alpha isoform (PIK3CA, Homo sapiens, UniProt P42336, H1047L)
PIK3CA I800L: Phosphatidylinositol 4,5-bisphosphate 3-kinase catalytic subunit alpha isoform (PIK3CA, Homo sapiens, UniProt P42336, I800L)
PIK3CA: Phosphatidylinositol 4,5-bisphosphate 3-kinase catalytic subunit alpha isoform (PIK3CA, Homo sapiens, UniProt P42336)
PIK3CA E545A: Phosphatidylinositol 4,5-bisphosphate 3-kinase catalytic subunit alpha isoform (PIK3CA, Homo sapiens, UniProt P42336, E545A)
PIK3CA H1047Y: Phosphatidylinositol 4,5-bisphosphate 3-kinase catalytic subunit alpha isoform (PIK3CA, Homo sapiens, UniProt P42336, H1047Y)

target | observed | method | concentration | remaining binding | SMILES
PIK3CA C420R | binding | competition with immobilised ligand | 1 µM | 86% | Nc1ncc2c(n1)-c1c([nH]c3ccc(C#CC4CC4)cc13)CCCC2
PIK3CA Q546K | binding | – | 10 µM | 37% | CN1CCN(c2ccc(Nc3nccc(-c4cccc([N+](=O)[O-])c4)n3)cc2C(F)(F)F)CC1
PIK3CA M1043I | binding | – | 1 µM | 98% | C[C@@H]1CCN(c2nccc(-c3cnn4ncccc34)n2)C1
PIK3CA E545K | binding | competition with immobilised ligand | 1 µM | 71% | O=C(NCCCN1CCOCC1)c1ccc(Nc2ncc(Cl)c(-c3ccc(Cl)s3)n2)cc1
PIK3CA E542K | cell-free assay | competition with immobilised ligand | 1 µM | 100% | CN1CCN(c2cnc3c(C4CCN(C(=O)c5ccc(OC(F)(F)F)cc5N)CC4)ncnc3c2)CC1
PIK3CA E542K | binding | competition with immobilised ligand | 1 µM | 0% | C=CC(=O)N1CCC(C(=O)NCC(=O)N2CCN(c3nc(-c4cnc(N)nc4C(F)F)nc(N4CCOCC4)n3)CC2)CC1
PIK3CA M1043I | binding | – | 1 µM | 100% | CN(c1nccc(-c2cnn3ncccc23)n1)C1CC1
PIK3CA H1047L | cell-free assay | competition with immobilised ligand | 1 µM | 87% | CSc1cccnc1N1CCN(Cc2nc3ccccc3[nH]2)CC1
PIK3CA H1047L | binding | competition with immobilised ligand | 1 µM | 80% | O=C(c1ccc(Nc2ncc(Cl)c(-c3cc4ccccc4s3)n2)cc1)N1CCC(N2CCCC2)CC1
PIK3CA I800L | binding | competition with immobilised ligand | 0.1 µM | 71% | C[C@@H](c1ccc(-n2cnc3c(N)ncnc32)cc1)N1CCc2nn(C)c(Cc3ccccc3)c2C1=O
PIK3CA | cell-free assay | competition with immobilised ligand | 5 µM | 100% | COc1ncc2cc3ccccc3nc2c1C#N
PIK3CA C420R | binding | – | 1 µM | 78% | COc1ccnn2ncc(-c3ccnc(N(C)C)n3)c12
PIK3CA I800L | cell-free assay | competition with immobilised ligand | 1 µM | 81% | CCCOc1ccc([C@H]2[C@H](C(=O)O)[C@@H](c3ccc4c(c3)OCO4)CN2CC(=O)Nc2c(CC)cccc2CC)cc1
PIK3CA E545A | binding | competition with immobilised ligand | 1 µM | 100% | O=C(Nc1c[nH]nc1C(=O)NC1CCNCC1)c1cc(F)cc(F)c1
PIK3CA | cell-free assay | competition with immobilised ligand | 10 µM | 80% | CC(C)(C)c1ccc(-c2nc(CBr)nn2-c2cccc(O)c2)cc1
PIK3CA E542K | binding | competition with immobilised ligand | 1 µM | 100% | O=C(c1ccc(Nc2ncc(Cl)c(-c3ccc(Cl)s3)n2)cc1)N1CCC(N2CCCC2)CC1
PIK3CA H1047L | cell-free assay | competition with immobilised ligand | 0.1 µM | 86% | O=C(NCCCC1CCCCC1)c1ccc(CNC(=O)c2cnn(-c3ccccc3)c2C(F)(F)F)cc1
PIK3CA Q546K | binding | – | 10 µM | 68% | CN1CCN(c2ccc(Nc3nccc(-c4ccccc4)n3)cc2C(F)(F)F)CC1
PIK3CA H1047L | binding | – | 1 µM | 100% | CN(CCCC(F)(F)F)c1nccc(-c2cnn3ncccc23)n1

target | observed | method | concentration | remaining binding | SMILES
PIK3CA | cell-free assay | competition with immobilised ligand | 1 µM | 76% | Nc1cnc(N2CCc3cc(S(=O)(=O)Nc4c(F)cc(Cl)cc4F)cc(N4CCCC4=O)c32)nc1
PIK3CA M1043I | binding | – | 1 µM | 84% | CN(C)c1nccc(-c2cnc3ncccn23)n1
PIK3CA C420R | binding | competition with immobilised ligand | 1 µM | 83% | Cc1cnc(Nc2ccc(C(=O)N3CCC(N4CCCC4)CC3)cc2)nc1-c1cc2ccccc2s1
PIK3CA | binding | competition with immobilised ligand | 10 µM | 100% | N#Cc1ccccc1CSc1nnc2c(n1)[nH]c1ccccc12
PIK3CA E545A | binding | competition with immobilised ligand | 1 µM | 98% | COc1cnc(Nc2cccc(S(N)(=O)=O)c2)nc1N1CCN(c2ccccc2)C(=O)C1
PIK3CA E545A | cell-free assay | competition with immobilised ligand | 0.1 µM | 100% | COCCOc1nc(-c2ccc(Cl)nc2)nc2c1CN(C(=O)c1ncn3ccccc13)CC2
PIK3CA E545K | binding | competition with immobilised ligand | 10 µM | 94% | c1cncc(-c2cccc(Nc3nccc(NC4CCCCC4)n3)c2)c1
PIK3CA | cell-free assay | competition with immobilised ligand | 0.1 µM | 100% | CN1CC[C@H](c2c(O)cc(O)c3c(=O)cc(-c4ccccc4Cl)oc23)[C@H](O)C1
PIK3CA | cell-free assay | competition with immobilised ligand | 1 µM | 100% | c1ccc(N2CCN(Cc3nc4ccccc4[nH]3)CC2)nc1
PIK3CA | binding | competition with immobilised ligand | 1 µM | 100% | CNC(=O)[C@@H]1CC[C@@H](n2c(-c3ccc4cnccc4c3)nc3ccc(C(=O)NCc4cccc(C(N)=O)c4)cc32)C1
PIK3CA H1047Y | binding | competition with immobilised ligand | 1 µM | 61% | O=C(c1ccc(Nc2nccc(-c3cc4ccccc4s3)n2)cc1)N1CCC(N2CCCC2)CC1
PIK3CA E542K | binding | competition with immobilised ligand | 1 µM | 78% | O=C(NCC1CCOCC1)c1n[nH]cc1NC(=O)c1c(F)cccc1F
PIK3CA C420R | binding | competition with immobilised ligand | 1 µM | 100% | CCN1CCN(Cc2ccc(C(=O)Nc3ccc(C)c(Oc4ccc5c(c4)CC(=O)N5)c3)cc2C(F)(F)F)CC1
PIK3CA I800L | binding | – | 1 µM | 71% | N[C@@H]1CCN(c2nccc(-c3cnn4ncccc34)n2)C1
PIK3CA M1043I | binding | competition with immobilised ligand | 1 µM | 79% | COc1cnc(Nc2cccc(S(N)(=O)=O)c2)nc1N1CCN(c2ccccc2)CC1
PIK3CA H1047Y | binding | – | 1 µM | 88% | CC1CCCN1c1nccc(-c2cnn3ncccc23)n1 (centres unmarked)
PIK3CA H1047L | cell-free assay | competition with immobilised ligand | 1 µM | 77% | O=C(NCc1ncc(C(F)(F)F)cc1Cl)c1ccc2c(c1)C1(CCS(=O)(=O)CC1)[C@H](C1CC1)N2S(=O)(=O)c1ccc(F)cc1
PIK3CA C420R | binding | competition with immobilised ligand | 1 µM | 89% | O=C(NCCCN1CCOCC1)c1ccc(Nc2nccc(-c3cc4ccccc4s3)n2)cc1
PIK3CA E545K | binding | – | 1 µM | 83% | CN(C)c1nccc(-c2cnn3ncccc23)n1
